# Source: PubChem (several laboratories)
# MT1-MMP act inh: blocks activation of human MT1-MMP; GFP/RFP ratio change, % at 20 µM; HT1080 RFP-PRO-GFP cells, GFP/RFP ratio fluorescence, overnight; percent of plate control window, DMSO zero; P50281; 0.061% of 360,000 active; AID 651647;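 active = GFP/RFP ratio change of at least 30% with cell ATP level not reduced by more than half and red fluorescence within 50% of control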
#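 Test system: HT1080 RFP-PRO-GFP cells; Benchmarks: DMSO and RFP-L50D-GFP cell wells; Timing: cells overnight before dosing, compound overnight, 37 °C, 5% CO2; Compound: one 20 µM compound dose with 1% DMSO; Read-out: GFP/RFP fluorescence ratio.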
# NRP1-CendR mod: NRP-1/CendR interaction modulation; O14786; FAM-RPARPAR peptide binding to NRP-1, fluorescence polarization; inhibition, % at 25 µM; 0.85% of 360,000 active; AID 602438;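 active = inhibition or corrected inhibition above about 18%, plus a signal ratio from 0.5 to 1.5, limit read from the data, passing the limit was not always enough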
# SENP1 inh: blocks the human SENP1 SUMO protease catalytic domain; Q9P0U3; 0.21% of 360,000 active; recombinant SENP1 catalytic domain, CyPet-SUMO1-YPet FRET cleavage; inhibition, % at 10 µM;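 active = inhibition at least 30% at 10 µM, raw YFP signal under a set limit, fluorescence ratio 0.5 to 1.5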;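 also: 0% = enzyme with DMSO and 100% = no enzyme wells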
#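 Assay system: hSENP1 catalytic domain, recombinant. Amount: SENP1 enzyme, 20 pM final. Schedule: 50 min reaction, RT, dark. Technique: FRET, CFP and YFP emission. Control set: no-enzyme wells low, DMSO-plus-enzyme wells high control.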
# beta cell repl: inducers of beta-cell replication in MIN6 cells; AID 2380; 0.29% of 330,000 active; MIN6 cells proliferation, ATPlite luminescence, 48 h; cells starved in 0.2% serum; 100% = growth in 10% serum; proliferation, % at 10 µM;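 active = compounds whose signal lies at least 3.5 SD above the mean of all wells on their plate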;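 also: 0% = DMSO-treated cells in low-serum medium and 100% = 10% serum control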
# DAGLB inh: blocks human DAGLB lipase activity. Q8NCG7. HEK293T DAGLB membrane lysate, EnzChek fluorogenic substrate. AID 504411. inhibition, % at 5.17 µM. 0.059% of 340,000 active; in the data active = inhibition above about 34%;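 also: 0% = enzyme with vehicle and 100% = wells lacking enzyme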
# Target sequence (Q8NCG7 whole entry, looked up): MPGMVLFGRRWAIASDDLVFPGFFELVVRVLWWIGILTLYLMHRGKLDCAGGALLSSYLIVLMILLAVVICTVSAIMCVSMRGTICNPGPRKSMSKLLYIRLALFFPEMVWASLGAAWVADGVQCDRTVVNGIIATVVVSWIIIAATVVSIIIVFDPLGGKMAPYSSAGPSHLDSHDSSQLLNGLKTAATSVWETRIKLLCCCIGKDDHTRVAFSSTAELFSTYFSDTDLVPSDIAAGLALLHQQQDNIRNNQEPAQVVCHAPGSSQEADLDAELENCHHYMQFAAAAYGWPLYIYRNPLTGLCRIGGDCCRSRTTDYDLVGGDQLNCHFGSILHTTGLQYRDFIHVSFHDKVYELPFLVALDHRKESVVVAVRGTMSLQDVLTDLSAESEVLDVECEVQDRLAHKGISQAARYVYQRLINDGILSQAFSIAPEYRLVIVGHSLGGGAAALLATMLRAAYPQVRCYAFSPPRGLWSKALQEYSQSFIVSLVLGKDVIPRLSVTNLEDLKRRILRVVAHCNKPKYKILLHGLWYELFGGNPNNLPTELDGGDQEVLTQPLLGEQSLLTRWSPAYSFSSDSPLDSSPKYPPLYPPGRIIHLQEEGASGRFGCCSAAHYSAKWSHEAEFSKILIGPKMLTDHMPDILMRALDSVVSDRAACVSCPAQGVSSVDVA
# Myeloid diff MLP: compounds promoting myeloid differentiation; ER-HoxA9 myeloid progenitors, lysozyme-GFP differentiation, flow cytometry; calls only at 10 µM; 1% of 360,000 active; AID 624256;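 active = normalized GFP-positive differentiation at or above the plate's own cutoff, the solvent-only control mean plus 3 SD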;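 also: cells exposed to compound for four days before flow analysis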
# Myeloid diff CP1: compounds promoting myeloid differentiation; 2% of 2,300 active; calls only; shares compounds with Myeloid diff MLP; ER-HoxA9 myeloid progenitors, GFP/Mac1 double-positive flow;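 active = share of green or green-and-red cells above 9 and 9% in run 1 or 4 and 3% in run 2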
# GFP autofluor: compound fluorescence in myeloid differentiation counter-screen; shares compounds with Myeloid diff MLP; ER-HoxA9 myeloid progenitors, no estrogen, GFP autofluorescence flow cytometry; vehicle wells 0%, positive control 100%; fluorescence response, % (test concentration not listed); 7.4% of 2,300 active; AID 651707;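 active = over 5% cells positive for green fluorescent reporter, or over 2% positive for both it and APC stain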;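 also: range taken on the double positive population between DMSO and positive control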
# Active calls of the source: *; i = inactive; · = not tested or not shown; + = active, no number. This is a sample that favours compounds with a hit; in the whole collection about 2.4% have one here.
SMILES,MT1-MMP act inh,NRP1-CendR mod,SENP1 inh,beta cell repl,DAGLB inh,Myeloid diff MLP,Myeloid diff CP1,GFP autofluor
Cc1cc(N2CCCCC2)nc(N)n1,-1,10,3,1,-3,+,i,0
CCOC(=O)c1ccccc1NS(=O)(=O)c1ccccc1F,-2,18,0,0,-5,+,i,1
COC(=O)c1ccc(NC(=S)NC2CCCCC2C)cc1 (stereo unspecified),5,-3,1,-4,-1,+,i,0
Cc1ccc(S(=O)(=O)N2CCN(S(=O)(=O)c3ccc(C)cc3)C3OCCOC32)cc1 (stereo unspecified),2,-4,-1,1,-1,i,i,0
COc1ccc(NC(=O)C(NS(=O)(=O)c2cccs2)C(C)C)cc1Cl (stereo unspecified),0,6,2,1,0,i,·,·
CCOC(=O)c1ccc(NC(=O)c2nc[nH]c2C(=O)N(C)CCO)cc1,-1,-5,0,·,1,+,i,0
COc1cccc(NC(=O)N2CCCC2C(=O)NCc2ccc(Cl)cc2)c1 (stereo unspecified),·,11,1,-2,1,i,i,0
O=C(NC(=S)Nc1cccc(NC(=S)NC(=O)c2ccccc2)c1)c1ccccc1,-8,-39,-24,·,3,+,i,1
CC[C@@]1(C(=O)OC)N[C@H](CN(C)S(=O)(=O)c2ccc(-c3ccccc3)cc2)[C@@H]2C(=O)N(C)C(=O)[C@@H]21,0,-8,2,1,-2,i,i,0
Cc1ccc(-c2[nH]c(-c3ccccc3)nc2SCC(=O)NCC2CCCO2)cc1 (stereo unspecified),0,-9,2,0,0,i,·,·
C[C@H]1CN([C@@H](C)CO)C(=O)CCCn2cc(nn2)CO[C@@H]1CN(C)C(=O)Cc1ccccc1,-1,5,0,·,6,i,·,·
Cc1cc(C)n(-c2nc3ccccc3nc2N2CCN(C(=O)c3ccc(F)cc3)CC2)n1,5,2,-78,-1,0,i,i,0
O=c1[nH]nc2c3ccccc3occ1-2,6,14,4,·,·,i,·,·
CC(Sc1nnc(-c2ccco2)n1N)C(=O)NCc1ccc2c(c1)OCO2 (stereo unspecified),-1,7,1,-2,4,i,·,·
Cc1cc(CNC(=O)c2cccc(OC3CCN(S(=O)(=O)N(C)C)CC3)c2)on1,-4,8,2,1,1,i,·,·
COc1ccc(N(CC(=O)NC2CCCC2)C(=O)Cn2nnc(-c3ccc(F)cc3)n2)cc1OC,-2,7,2,-1,-2,i,·,·
O=C1/C(=C/c2ccc([N+](=O)[O-])cc2)C=C(c2ccccc2)N1c1ccc(O)cc1,-30,-11,5,-6,12,i,·,·
CCC(CC)C(=O)N1CCN(Cc2ccc3c(c2)OCO3)CC1,·,4,0,-3,-4,i,i,2
CCN(CC(=O)NCc1ccc(Cl)cc1)C(=O)CCC(=O)c1ccc(C)cc1,0,-8,2,0,1,i,·,·
COc1ccc(CN2CCNC(=O)C2CC(=O)NC2Cc3ccccc3C2)c(OC)c1 (stereo unspecified),-3,-8,-11,-1,3,i,·,·
COc1cc([N+](=O)[O-])ccc1NC(=O)COC(=O)CCS(=O)(=O)c1ccc(C)cc1,-2,9,-1,-2,-2,i,·,·
Cc1csc(SCC(=O)c2c(N)n(CC(C)C)c(=O)n(C)c2=O)n1,0,1,1,0,-1,+,i,51*
COc1cc(/C=C2\SC(=S)N(NC(C)=O)C2=O)ccc1OC(=O)c1ccco1,1,-45,20,-5,7,i,·,·
Cc1ccc2nc(C3CCCCC3)[nH]c2c1,-3,-13,-2,-3,-1,i,·,·
O=C(O)CCCCCN1C(=O)/C(=C\c2ccncc2)SC1=S,1,13,-2,0,2,+,i,0
SMILES,MT1-MMP act inh,NRP1-CendR mod,SENP1 inh,beta cell repl,DAGLB inh,Myeloid diff MLP,Myeloid diff CP1,GFP autofluor
COc1ccc(C(=O)CSc2ncnc3nc[nH]c23)cc1,2,5,1,-2,-2,+,i,0
CC(C)CC1NC(=O)c2ccccc2-n2c1nc1ccc(F)cc1c2=O (stereo unspecified),·,·,·,3,·,·,·,·
CC(C)C[C@H](NC(=O)N1CCn2c1nc1ccccc12)C(=O)N[C@@H](C(=O)O)c1ccccc1,9,10,1,-1,4,+,i,0
C=Cn1cc[n+](CC(=O)c2ccc(OC)cc2)c1,4,-4,5,-1,0,+,i,1
CC(C)(C)c1ccc(NC(=O)CC2(C(F)(F)F)OCCO2)cc1,6,-2,1,1,-5,i,i,2
CCCCN(C(=O)c1ccc(C)c(S(=O)(=O)N2CCOCC2)c1)c1c(N)n(CC(C)C)c(=O)[nH]c1=O,-1,5,-2,-2,2,i,·,·
C[C@@H]1CN([C@@H](C)CO)C(=O)CCCn2nncc2CO[C@@H]1CN(C)C(=O)CCC(F)(F)F,-1,-3,1,·,1,i,·,·
CCN(CC(=O)Nc1c(F)cccc1F)C(=O)C1CCCN(C(=O)c2ccc(Cl)cc2)C1 (stereo unspecified),-3,14,0,-2,1,i,·,·
Cc1c(CCC(=O)O)c(=O)oc2c(C)c3occ(-c4ccc(Cl)cc4)c3cc12,14,-152,-5,-3,4,i,·,·
CCOC(=O)c1ccc(N2C(=O)CC(N(C)CCc3ccc(OC)c(OC)c3)C2=O)cc1 (stereo unspecified),1,0,0,-2,1,i,i,0
COc1ccc(C(=O)NCC(=O)OCCCOC(=O)CNC(=O)c2ccc(OC)c(OC)c2)cc1OC,8,14,-1,3,-1,i,·,·
O=C1NC(=O)/C(=C/c2ccc(-c3cccc([N+](=O)[O-])c3)o2)S1,8,-20,1,-3,3,i,·,·
O=c1oc(-c2cccs2)nc2c1cnn2-c1ccccc1,1,1,1,-2,5,i,i,1
O=C(N/N=C/c1ccccn1)c1cc(-c2ccc3ccccc3c2)n[nH]1,4,-14,-24,-2,3,i,i,0
